Results pooled from the literature.
Each line is one published result; the experiments were not run side by side.
LDHA: L-lactate dehydrogenase A chain (LDHA, Homo sapiens, UniProt P00338)
PRMT3: Protein arginine N-methyltransferase 3 (PRMT3, Homo sapiens, UniProt O60678)
MAOA: Amine oxidase [flavin-containing] A (MAOA, Homo sapiens, UniProt P21397)
ADRA1A: Alpha-1A adrenergic receptor (ADRA1A, Homo sapiens, UniProt P35348)
Rps6ka1: Ribosomal protein S6 kinase alpha-1 (Rps6ka1, Rattus norvegicus, UniProt Q63531)

SMILES | target | assay | conditions | inhibition
COC(=O)CN=c1scc(-c2ccccc2)n1-c1ccccc1[N+](=O)[O-] | LDHA | enzyme activity, inhibitor, fluorescence | 100 µM, pH 7.2 | 53%
N=C(NCCCSC[C@H]1O[C@@H](n2cnc3c(NCCCc4ccccc4)ncnc32)[C@H](O)[C@@H]1O)Nc1ccccc1 | PRMT3 | enzyme activity, inhibitor, fluorescence | 10 µM | 4.92%
O=C(Nc1cc(F)ccc1[N+](=O)[O-])c1cc(Cl)ccc1O | MAOA | enzyme activity, inhibitor | 1 µM, 20 min | 8%
CCN(CC)CCNC(=O)c1c(C)[nH]c(/C=C2\C(=O)Nc3ccc(F)cc32)c1C | Cyclin-dependent kinase-like 2 (CDKL2, Homo sapiens, UniProt Q92772) | binding, competition with immobilised ligand | 10 µM | 92%
CCCNc1nc2ccccc2n1Cc1ccc(Cl)cc1 | ADRA1A | ligand displacement | 10 µM | -2.69%
CC[C@H](C)[C@H](NC(=O)[C@H](CCC(N)=O)NC(=O)[C@H](CC(C)C)NC(=O)[C@H](CCSC)NC(=O)[C@H](CCCCN)NC(=O)[C@H](CO)NC(=O)[C@H](CO)NC(=O)[C@H](CCSC)NC(=O)[C@H](CC(C)C)NC(=O)[C@H](CC(N)=O)NC(=O)[C@@H](NC(=O)[C@@H](NC(=O)[C@H](CO)NC(=O)[C@H](CC(C)C)NC(=O)[C@H](CS)NC(=O)[C@H](CCCNC(=N)N)NC(=O)[C@H](CC(=O)O)NC(=O)[C@H](Cc1c[nH]c2ccccc12)NC(=O)[C@H](Cc1ccccc1)NC(=O)[C@H](C)NC(=O)[C@H](CCC(=O)O)NC(=O)[C@@H](N)CCCCN)C(C)C)[C@@H](C)CC)C(=O)N[C@@H](CC(N)=O)C(=O)N[C@@H](C)C(=O)O | Cyclin-dependent kinase 5, with p25 (CDK5, Homo sapiens, UniProt Q00535) | enzyme activity, inhibitor, radiometric | 50 µM | 20%
COc1ccc(/C=C/C(=O)N2CCc3ccccc3C2)cc1OC | MAOA | enzyme activity, inhibitor, fluorescence | 62.5 µM | 11.3%
C#CCNC(=N)NCCCSC[C@H]1O[C@@H](n2cnc3c(NCCCc4ccccc4)ncnc32)[C@H](O)[C@@H]1O | PRMT3 | enzyme activity, inhibitor, fluorescence | 10 µM | 6.56%
O=C(Nc1cc(Cl)cc(Cl)c1)c1cc(Cl)ccc1O | MAOA | enzyme activity, inhibitor | 1 µM, 20 min | 4%
O=C(OC(C(F)(F)F)C(F)(F)F)N1CCC(CCn2nnc3ccccc32)CC1 | Fatty-acid amide hydrolase 1 (Faah, Rattus norvegicus, UniProt P97612) | enzyme activity, inhibitor | 10 µM | 47%
CN(C)C1CCN(CC#Cc2nn(C3CCCC3)c3nc(NCc4ccccc4)ncc23)C1 (stereo not drawn) | Serine/threonine-protein kinase MARK2 (MARK2, Homo sapiens, UniProt Q7KZI7) | enzyme activity, inhibitor, FRET | 0.1 µM | 4%
COc1cc([N+](=O)[O-])ccc1NC(=O)c1ccccc1O | MAOA | enzyme activity, inhibitor | 1 µM, 20 min | 9%
N=C(NCCCSC[C@H]1O[C@@H](n2cnc3c(NCCCc4ccccc4)ncnc32)[C@H](O)[C@@H]1O)NCC1CC1 | PRMT3 | enzyme activity, inhibitor, fluorescence | 10 µM | -19.4%
COC(=O)CN=c1scc(-c2ccccc2)n1-c1ccc(Cl)cc1 | LDHA | enzyme activity, inhibitor, fluorescence | 100 µM, pH 7.2 | 41%
N#Cc1ccc(NC(=O)c2ccc3c(c2)OCO3)cc1 | MAOA | enzyme activity, inhibitor | 1 µM, 20 min | 38%
Cc1ccc(Nc2nccc(N(C)c3ccc4c(C)n(C)nc4c3)n2)cc1S(N)(=O)=O | Rps6ka1 | enzyme activity, inhibitor | 10 µM | 41%
O=C(Nc1cccc(Cl)c1)c1cc(Cl)ccc1O | MAOA | enzyme activity, inhibitor | 1 µM, 20 min | 15%
COC(=O)CN=c1scc(-c2ccccc2)n1-c1ccccc1C | LDHA | enzyme activity, inhibitor, fluorescence | 100 µM, pH 7.2 | 43%

SMILES | target | assay | conditions | inhibition
N=C(NCCCSC[C@H]1O[C@@H](n2cnc3c(NCCCc4ccccc4)ncnc32)[C@H](O)[C@@H]1O)NCc1ccccc1 | PRMT3 | enzyme activity, inhibitor, fluorescence | 10 µM | -4.37%
CNC(=O)c1cc(Oc2ccc(NC(=O)Nc3ccc(Cl)c(C(F)(F)F)c3)cc2)ccn1 | Rps6ka1 | enzyme activity, inhibitor | 0.3 µM | 11%
O=C1N=C(N2CCCCN2)S/C1=C\c1ccc(F)cc1O | Kappa-type opioid receptor (Oprk1, Rattus norvegicus, UniProt P34975) | ligand displacement, radioligand | 10 µM | 11%
O=C(c1ccc(Cl)cc1)N(Cc1ccccc1)C1CCCCC1 | Vasoactive intestinal polypeptide receptor 1 (VIPR1, Homo sapiens, UniProt P32241) | cell-free assay | 10 µM | -0.7%
CCCCNC(=N)NCCCSC[C@H]1O[C@@H](n2cnc3c(NCCCc4ccccc4)ncnc32)[C@H](O)[C@@H]1O | PRMT3 | enzyme activity, inhibitor, fluorescence | 10 µM | 11.1%
N#Cc1ccc(NC(=O)c2ccc(Cl)cc2)cc1 | MAOA | enzyme activity, inhibitor | 1 µM, 20 min | 72%
N=C(NCCCSC[C@H]1O[C@@H](n2cnc3c(NCCCc4ccccc4)ncnc32)[C@H](O)[C@@H]1O)NC1CC1 | PRMT3 | enzyme activity, inhibitor, fluorescence | 10 µM | -8.93%
Nc1ncnc2c1ncn2[C@@H]1O[C@H](CSCCNC(=O)NCc2ccccc2)[C@@H](O)[C@H]1O | Protein arginine N-methyltransferase 5 (PRMT5, Homo sapiens, UniProt O14744) | enzyme activity, inhibitor, radiometric | 10 µM | > 95%
CC(C)CCN[C@@H]1C[C@@H](c2ccc(Cl)c(Cl)c2)c2ccccc21 (relative stereo) | Glutathione reductase, mitochondrial (GSR, Homo sapiens, UniProt P00390) | enzyme activity, inhibitor | 25 µM | < 12%
CN1CC(Oc2cnc(C#N)cc2-c2ccn3nc(NC(=O)C4CC4)cc3c2)C1 | Cyclin-dependent kinase-like 4 (CDKL4, Homo sapiens, UniProt Q5MAI5) | enzyme activity, inhibitor | 1 µM | -9%
Cc1ccc(-n2nc(C(C)(C)C)cc2NC(=O)Nc2ccc(OCCN3CCOCC3)c3ccccc23)cc1 | Tyrosine-protein phosphatase non-receptor type 1 (PTPN1, Homo sapiens, UniProt P18031) | enzyme activity, inhibitor | 10 µM | 18%
N=C(NCCCSC[C@H]1O[C@@H](n2cnc3c(NCCCc4ccccc4)ncnc32)[C@H](O)[C@@H]1O)NCCc1ccccc1 | PRMT3 | enzyme activity, inhibitor, fluorescence | 10 µM | 1.64%
COc1cc([N+](=O)[O-])ccc1NC(=O)c1ccc(Cl)cc1 | MAOA | enzyme activity, inhibitor | 1 µM, 20 min | 2%
Oc1cccc(Nc2nc(-c3ccc(F)cc3F)cs2)c1 | Translocator protein (Tspo, Rattus norvegicus, UniProt P16257) | ligand displacement, radioligand | 10 µM | 63%
COC(=O)CN=c1scc(-c2ccccc2)n1-c1ccccc1 | LDHA | enzyme activity, inhibitor, fluorescence | 100 µM, pH 7.2 | 33%
N#Cc1cc(Cn2c(N3CCCC3)nc3ccccc32)ccc1F | ADRA1A | ligand displacement | 10 µM | -11.7%
COc1cc(NC(C)=O)c(Cl)cc1C(=O)Nc1nccs1 | ADRA1A | cell-free assay | 10 µM | 13.9%
O=C(Nc1ccc([N+](=O)[O-])cc1Cl)c1ccc2ccccc2c1 | MAOA | enzyme activity, inhibitor | 1 µM, 20 min | 11%
